From PubChem BioAssay
SR-BI uptake up – activators of SR-BI mediated HDL lipid uptake; activation, % at 12.5 µM; actives 0.096% (n = 320,000); CHO ldlA[mSR-BI] cells, DiI-HDL uptake fluorescence, 3 h; 100 = double the neutral-control signal;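 active = mean replicate activation of at least 60% and every replicate at or above 60%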
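material = CHO ldlA[mSR-BI] cells | medium = Ham's F12 with 0.5% BSA, HEPES 25 mM, pH 7.4 | reagent = fluorescent DiI-HDL, 10 µg/mL final | compound dosing = single-point compound dose | incubation = 3 h, 37 °C | measured by = bottom-read fluorescence, 550/595 nm | measure = HDL uptake via cellular fluorescence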
UBC13 polyUb – inhibitors of human UBC13 polyubiquitin chain formation. P61088. TR-FRET. inhibition, % at 20 µM. actives 0.47% (n = 330,000); in the data active = inhibition above about 45%, passing the limit was not always enough
SR-BI DiI inh – blocks mouse SR-BI lipid uptake from DiI-HDL; inhibition, % at 12.5 µM; ldlA[mSR-BI] CHO cells, DiI-HDL uptake fluorescence, 3 h; Q61009; actives 0.96% (n = 320,000);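 active = mean replicate inhibition of at least 70% and a set share of replicates each scoring 70 or more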
Target sequence (Q61009 whole entry, looked up): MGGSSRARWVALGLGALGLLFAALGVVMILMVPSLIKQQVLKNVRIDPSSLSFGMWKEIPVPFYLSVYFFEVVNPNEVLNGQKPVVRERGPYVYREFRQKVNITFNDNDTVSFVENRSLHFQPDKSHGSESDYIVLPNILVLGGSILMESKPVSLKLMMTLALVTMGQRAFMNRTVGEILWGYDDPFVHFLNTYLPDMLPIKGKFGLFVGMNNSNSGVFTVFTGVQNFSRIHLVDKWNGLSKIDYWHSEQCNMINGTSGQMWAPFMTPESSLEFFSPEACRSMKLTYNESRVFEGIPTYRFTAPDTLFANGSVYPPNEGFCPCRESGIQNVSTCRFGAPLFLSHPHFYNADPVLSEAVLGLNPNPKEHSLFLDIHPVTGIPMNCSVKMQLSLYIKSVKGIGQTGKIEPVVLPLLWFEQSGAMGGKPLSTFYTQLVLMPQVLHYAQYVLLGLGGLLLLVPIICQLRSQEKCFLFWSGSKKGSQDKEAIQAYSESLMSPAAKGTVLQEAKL
Neddylation inh – blocks human cullin neddylation; inhibition, % at 25 µM; actives 0.58% (n = 360,000); AID 651699; TR-FRET cullin neddylation, biochemical; in the data active = inhibition above about 36%
Neddyl inh conf – confirmation of human cullin neddylation inhibitors; shares compounds with Neddylation inh; TR-FRET cullin neddylation biochemical assay; calls only at 25 µM; actives 13% (n = 1,800); in the data active = inhibition above about 40%;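 note: neddylation substrate is the cullin 1 ring ligase complex with SKP2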
Each line names hits and unclear results; the compound was inactive in the other large screens (follow-up assays come after a bar, where shown). Rows were chosen to be rich in hits. Some 1.9% of all compounds tested hit in one or more screens of this group.

O=C(CS(=O)CC(=O)N(CC(=O)NC1CCCC1)c1ccccc1F)Nc1ccc(F)cc1 (stereo not given)	none (no result: SR-BI uptake up, SR-BI DiI inh)
C/C=C(\C)C(=O)O[C@H](c1cc2ccc(=O)oc2cc1OC)[C@@H](O)C(C)(C)O	Neddylation inh 37 | Neddyl inh conf inactive
Oc1c(C(c2cccs2)N2CCOCC2)sc2ncnn12 (stereo not given)	none
CC(C)OCC(O)CN1CCN(CCN2C(=O)c3cccc4cccc(c34)C2=O)CC1 (stereo not given)	none
CC(Oc1cc2oc(=O)c3c(c2cc1Cl)CCC3)C(=O)NCc1cccnc1 (stereo not given)	SR-BI DiI inh 86, Neddylation inh 43 | Neddyl inh conf inactive
COc1cc(F)ccc1-c1cc(C(=O)Nc2ccc(NC(C)=O)cc2)[nH]n1	Neddylation inh 54.4 (no result: SR-BI uptake up, UBC13 polyUb, SR-BI DiI inh) | Neddyl inh conf active
COc1cccc(C(C(=O)NC2CCCC2)N(C(=O)c2ccco2)c2ccc(C(C)=O)cc2)c1OC (stereo not given)	SR-BI uptake up 234
Cc1cc(=O)oc2cc(OCC(=O)N3CC(=O)Nc4ccccc43)c(Cl)cc12	Neddylation inh 40 | Neddyl inh conf inactive
COc1cc(C(=O)NNC(=S)NC(=O)c2ccc(F)cc2)cc(OC)c1OC	Neddylation inh 35 | Neddyl inh conf inactive
O=C(N/N=C1\CCSc2ccc(F)cc21)c1cccnc1	none
CCn1c2ccccc2c2cc(NC(=O)c3cc(OC)c(OC)c(OC)c3)ccc21	none
COCCn1c(-c2ccccc2)nc2oc3cc(OC)ccc3c(=O)c2c1=O	none
COc1ccc2oc(C(=O)NC(C)(C)C)c(C)c2c1	Neddylation inh 44 | Neddyl inh conf inactive
Cc1ccc(NC(=S)c2nc3ccccc3[nH]2)c(C)c1	none
Cc1cc(-c2ccccc2)c2nncn2n1	Neddylation inh 40 | Neddyl inh conf active
